What was measured:
EGFR^WT = EGFR^WT (Homo sapiens, UniProt P00533); test: HTRF kinase inhibitory assay, EGFR^WT; assay type: biochemical
A549 cell line = test: MTT antiproliferative test, A549; assay type: cell-based; conditions: Homo sapiens, A549, read-out: IC50 (n = 3), antiproliferative effect vs A549
MCF-7 cell line = test: MTT antiproliferative test, MCF-7; assay type: cell-based; conditions: Homo sapiens, MCF7, read-out: IC50 (n = 3), antiproliferative effect vs MCF-7
EGFR^T790M = EGFR^T790M (Homo sapiens, UniProt P00533, T790M); test: biochemical; assay type: biochemical
[1] = Antioxidant activity by ABTS method; conditions: absorbance at 734 nm
In short: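 ABTS radical cation was generated by mixing ammonium peroxodisulfate (65 mmol/dm3) with ABTS in phosphate buffer pH 7.4 and leaving it overnight. The stock was diluted in phosphate buffer pH 7.4 and A734 was read. Test compound was added after 1 min, mixed, and A734 was re-read. Results are expressed as trolox equivalents from a linear trolox calibration (absorbance decrease vs concentration).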

IC50 (EGFR^WT)	IC50 (A549 cell line)	IC50 (MCF-7 cell line)	IC50 (EGFR^T790M)	times the activity of gefitinib vs EGFR^T790M (EGFR^T790M; ratio of IC50 vs gefitinib)	Structure (SMILES)	radical scavenging activity (ABTS) [1]
3.27 ± 0.16 µM	8.27 ± 0.16 µM	17.3 ± 0.71 µM	16.3 ± 0.61 µM	–	Nc1c(-c2nnn[nH]2)sc2sc(-c3nnn[nH]3)c(N)c12 [Compound 7, 2,5-Di(1H-tetrazol-5-yl)thieno[2,3-b]thiophene-3,4-diamine]	–
2.02 ± 0.12 µM	7.54 ± 0.32 µM	17.3 ± 0.71 µM	15.1 ± 0.51 µM	–	N=c1c2sc3sc4c(=N)n(-c5ccccc5)c(=O)[nH]c4c3c2[nH]c(=O)n1-c1ccccc1 [Compound 5, 1,8-Diimino-2,7-diphenyl-1,4,7,8-tetrahydro-2H,5H-9,10-dithia-2,4,5,7-tetraaza-indeno[1,2-a]indene-3,6-dione]	70%
0.29 ± 0.05 µM	5.09 ± 0.15 µM	8.57 ± 0.31 µM	7.89 ± 0.31 µM	2.71 times	N#Cc1sc2sc(C#N)c(N)c2c1N [Compound 1, 3,4-diaminothieno[2,3-b]thiophene-2,5-dicarbonitrile]	–
–	19.3 ± 1.85 µM	21.8 ± 1.85 µM	–	–	C#Cc1cccc(Nc2ncnc3cc(OCCOC)c(OCCOC)cc23)c1 [erlotinib, reference compound]	–
